Reference: ChEMBL document CHEMBL5107937, “Synthesis and antitumour evaluation of indole-2-carboxamides against paediatric brain cancer cells” (RSC Med Chem, 2021)

Experiments:
KNS-42 [1] = experiment: Antiproliferative activity against human KNS-42 cells assessed as cell growth inhibition incubated for 72 hrs by MTT assay; format: functional, cell-based; details: KNS-42, 72 h
Summary of the method: (§1)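 Proliferation screen run in triplicate. IC50 is the compound dose giving 50% inhibition of cell proliferation.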

KNS-42 [2] = experiment: Cytotoxicity against human KNS-42 cells assessed as reduction in cell viability incubated for 72 hrs by PrestoBlue reagent based cell viability assay; format: functional; details: KNS-42, 72 h
Summary of the method: (§2)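 Viability screen run in triplicate. IC50 is the compound dose giving 50% inhibition of cell viability, taken as cytotoxicity.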

[3] = Cytotoxicity against human BT-12 cells assessed as reduction in cell viability incubated for 72 hrs by PrestoBlue reagent based cell viability assay; format: functional; details: BT-12, 72 h; summary of the method: as §2
Cannabinoid receptor 2 [4] = biological target: T1, Cannabinoid receptor 2 (Homo sapiens, UniProt P34972); experiment: Antagonist activity at human CB2R expressed in mouse AtT20 cells at 10 uM by FLIPR membrane potential assay; format: functional, cell-based
T1 sequence (P34972 whole entry): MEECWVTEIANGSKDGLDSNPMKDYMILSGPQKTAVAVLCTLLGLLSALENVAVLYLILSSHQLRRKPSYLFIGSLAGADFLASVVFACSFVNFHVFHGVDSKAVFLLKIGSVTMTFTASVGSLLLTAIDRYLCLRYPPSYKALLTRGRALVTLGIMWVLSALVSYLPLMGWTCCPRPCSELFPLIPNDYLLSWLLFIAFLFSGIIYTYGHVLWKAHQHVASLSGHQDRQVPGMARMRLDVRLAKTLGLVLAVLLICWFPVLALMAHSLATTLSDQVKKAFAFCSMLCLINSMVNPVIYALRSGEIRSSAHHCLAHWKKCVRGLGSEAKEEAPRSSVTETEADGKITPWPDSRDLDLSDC
Summary of the method: (§3)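 AtT-20 cells stably carrying human CB1R or human CB2R were pre-incubated with compound or vehicle for 60 minutes. 500 nM CP 55940 was then added and membrane potential responses were recorded. IC50 is for inhibition of the agonist response.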

[5] = Antiproliferative activity against human HFF-1 cells assessed as cell growth inhibition incubated for 72 hrs by MTT assay; format: toxicity, cell-based; summary of the method: as §1
Cannabinoid receptor 1 [6] = biological target: T2, Cannabinoid receptor 1 (Homo sapiens, UniProt P21554); experiment: Antagonist activity at human CB1R expressed in mouse AtT20 cells at 10 uM by FLIPR membrane potential assay; format: functional, cell-based; summary of the method: as §3
T2 sequence (P21554 whole entry): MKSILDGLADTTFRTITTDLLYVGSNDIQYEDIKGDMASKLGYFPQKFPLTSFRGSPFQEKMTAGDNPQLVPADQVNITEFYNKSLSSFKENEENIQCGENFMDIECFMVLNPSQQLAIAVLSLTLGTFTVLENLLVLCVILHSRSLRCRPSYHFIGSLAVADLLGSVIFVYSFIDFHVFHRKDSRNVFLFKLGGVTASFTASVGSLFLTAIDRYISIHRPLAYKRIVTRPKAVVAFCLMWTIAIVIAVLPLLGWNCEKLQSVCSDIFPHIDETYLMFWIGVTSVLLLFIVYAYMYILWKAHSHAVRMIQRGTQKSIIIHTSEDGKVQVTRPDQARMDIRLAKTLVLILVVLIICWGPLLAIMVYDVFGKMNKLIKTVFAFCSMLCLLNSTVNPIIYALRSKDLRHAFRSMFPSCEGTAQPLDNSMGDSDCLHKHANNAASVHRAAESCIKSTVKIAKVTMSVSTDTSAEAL

Cannabinoid receptor 2 [7] = biological target: T1, Cannabinoid receptor 2; experiment: Agonist activity at human CB2R expressed in mouse AtT20 cells at 10 uM by FLIPR membrane potential assay; format: functional, cell-based
Summary of the method: (§4)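 Agonist mode: AtT-20 cells stably transfected with human CB1R or human CB2R; membrane potential responses recorded.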

Daoy [8] = experiment: Cytotoxicity against human Daoy cells assessed as reduction in cell viability incubated for 72 hrs by PrestoBlue reagent based cell viability assay; format: functional; summary of the method: as §2
[9] = Cytotoxicity against human BT-16 cells assessed as reduction in cell viability incubated for 72 hrs by PrestoBlue reagent based cell viability assay; format: functional; details: BT-16, 72 h; summary of the method: as §2
Cannabinoid receptor 1 [10] = biological target: T2, Cannabinoid receptor 1; experiment: Agonist activity at human CB1R expressed in mouse AtT20 cells at 10 uM by FLIPR membrane potential assay; format: functional, cell-based; summary of the method: as §4
[11] = Cytotoxicity against human HFF-1 cells assessed as reduction in cell viability incubated for 72 hrs by PrestoBlue reagent based cell viability assay; format: toxicity; summary of the method: as §2
[12] = Antiproliferative activity against human BT-16 cells assessed as cell growth inhibition incubated for 72 hrs by MTT assay; format: functional, cell-based; details: BT-16, 72 h; summary of the method: as §1
[13] = Antiproliferative activity against human BT-12 cells assessed as cell growth inhibition incubated for 72 hrs by MTT assay; format: functional, cell-based; details: BT-12, 72 h; summary of the method: as §1
[14] = Octanol-water partition coefficient, logP of the compound; format: physicochemical
Daoy [15] = experiment: Antiproliferative activity against human Daoy cells assessed as cell growth inhibition incubated for 72 hrs by MTT assay; format: functional, cell-based; summary of the method: as §1
Cannabinoid receptor 1 [16] = biological target: T2, Cannabinoid receptor 1; experiment: Antagonist activity at human CB1R expressed in mouse AtT20 cells by FLIPR membrane potential assay; format: functional, cell-based; summary of the method: as §3
Cannabinoid receptor 2 [17] = biological target: T1, Cannabinoid receptor 2; experiment: Antagonist activity at human CB2R expressed in mouse AtT20 cells by FLIPR membrane potential assay; format: functional, cell-based
Summary of the method: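 AtT-20 cells stably transfected with human CB2R; membrane potential response read out. Antagonist mode: cells pre-incubated with vehicle or compound for 60 min, then challenged with 500 nM CP 55940. IC50 derived from inhibition of the agonist response. Not active defined as <50% inhibition at 10 μM.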

O=C(NC12CC3CC(CC(C3)C1)C2)c1n[nH]c2ccccc12
IC50 (KNS-42 [1]): > 10 µM | IC50 (KNS-42 [2]): > 10 µM

O=C(NC12CC3CC(CC(C3)C1)C2)c1cc(=O)c2ccc(Cl)c(Cl)c2[nH]1
IC50 (KNS-42 [1]): > 10 µM | IC50 (KNS-42 [2]): > 10 µM

O=C(NC12CC3CC(CC(C3)C1)C2)c1c[nH]c2ccc(Cl)cc2c1=O
IC50 (KNS-42 [1]): > 10 µM | IC50 (KNS-42 [2]): > 10 µM

O=C(NC12CC3CC(CC(C3)C1)C2)c1cc(=O)c2cc(Cl)ccc2[nH]1
IC50 (KNS-42 [1]): 6.11 µM | IC50 (KNS-42 [2]): > 10 µM

O=C(NCc1ccccc1)c1cc2c(F)cc(F)cc2[nH]1
IC50 (KNS-42 [1]): 9.85 µM | IC50 [3]: 0.89 µM | inhibition (Cannabinoid receptor 2 [4]): < 50% | IC50 at 72 h [5]: 65 µM | inhibition (Cannabinoid receptor 1 [6]): < 50% | Activity (Cannabinoid receptor 2 [7]): < 50% | IC50 (Daoy [8]): > 10 µM | IC50 [9]: 1.81 µM | Activity (Cannabinoid receptor 1 [10]): < 50% | IC50 (KNS-42 [2]): 8.25 µM | IC50 at 72 h [11]: 119 µM | IC50 [12]: 6.06 µM | IC50 [13]: 7.44 µM | logP [14]: 3.17 | IC50 (Daoy [15]): > 10 µM

O=C(NC12CC3CC(CC(C3)C1)C2)c1nc2ccccc2[nH]1
IC50 (KNS-42 [1]): > 10 µM | IC50 (KNS-42 [2]): > 10 µM

Cc1c(C(=O)c2cccc3ccccc23)c2cccc3c2n1[C@@H](CN1CCOCC1)CO3
IC50 (KNS-42 [1]): 8.07 µM | IC50 [3]: 8.6 µM | IC50 at 72 h [5]: 1.82 µM | IC50 (Daoy [8]): > 10 µM | IC50 [9]: 4.74 µM | IC50 (KNS-42 [2]): 8.02 µM | IC50 at 72 h [11]: 0.023 µM | IC50 [12]: 4.57 µM | IC50 [13]: 9.32 µM | logP [14]: 4.13 | IC50 (Daoy [15]): 6.09 µM

O=C(NCc1ccc2c(c1)OCO2)c1cc2c(F)cc(F)cc2[nH]1
IC50 (KNS-42 [1]): > 10 µM | IC50 (KNS-42 [2]): > 10 µM

O=C(NC12CC3CC(CC(C3)C1)C2)c1cc2ccccc2n1CCCCO
IC50 (KNS-42 [1]): > 10 µM | IC50 (KNS-42 [2]): 4.75 µM

CCCC(C)(C)c1ccc2c(c1)OC(C)(C)[C@@H]1CC=C(C)C[C@@H]21
IC50 (KNS-42 [1]): > 10 µM | IC50 (KNS-42 [2]): > 10 µM

Cc1cccc(CNC(=O)c2cc3c(F)cc(F)cc3[nH]2)c1
IC50 (KNS-42 [1]): > 10 µM | IC50 (KNS-42 [2]): > 10 µM

O=C(NCCc1ccc2c(c1)OCO2)c1cc2c(F)cc(F)cc2[nH]1
IC50 (KNS-42 [1]): 2.88 µM | IC50 [3]: 6.08 µM | inhibition (Cannabinoid receptor 2 [4]): < 50% | IC50 at 72 h [5]: 6.98 µM | IC50 (Cannabinoid receptor 1 [16]): 0.373 µM | Activity (Cannabinoid receptor 2 [7]): < 50% | IC50 (Daoy [8]): 3.65 µM | IC50 [9]: 2.72 µM | Activity (Cannabinoid receptor 1 [10]): < 50% | IC50 (KNS-42 [2]): 2.34 µM | IC50 at 72 h [11]: 81 µM | IC50 [12]: 7.53 µM | IC50 [13]: 4.1 µM | logP [14]: 3.02 | IC50 (Daoy [15]): 9.91 µM

O=C(NC12CC3CC(CC(C3)C1)C2)c1ccc(NC(=O)c2cc3c(F)cc(F)cc3[nH]2)cc1
IC50 (KNS-42 [1]): > 10 µM | IC50 (KNS-42 [2]): > 10 µM

O=C(CC12CC3CC(CC(C3)C1)C2)Nc1nc2ccccc2[nH]1
IC50 (KNS-42 [1]): 6.46 µM | IC50 (KNS-42 [2]): > 10 µM

O=C(NC12CC3CC(CC(C3)C1)C2)c1cc(=O)c2c(Cl)ccc(Cl)c2[nH]1
IC50 (KNS-42 [1]): > 10 µM | IC50 (KNS-42 [2]): > 10 µM

O=C(c1cc2c(F)cc(F)cc2[nH]1)N1CCN(C(=O)C23CC4CC(CC(C4)C2)C3)CC1
IC50 (KNS-42 [1]): 6.62 µM | inhibition (Cannabinoid receptor 2 [4]): < 50% | inhibition (Cannabinoid receptor 1 [6]): < 50% | Activity (Cannabinoid receptor 2 [7]): < 50% | Activity (Cannabinoid receptor 1 [10]): < 50% | IC50 (KNS-42 [2]): 5.04 µM

O=C(Nc1nc2ccccc2[nH]1)c1cc2c(F)cc(F)cc2[nH]1
IC50 (KNS-42 [1]): 4.03 µM | IC50 [3]: 7.65 µM | inhibition (Cannabinoid receptor 2 [4]): < 50% | IC50 at 72 h [5]: 3.03 µM | inhibition (Cannabinoid receptor 1 [6]): < 50% | Activity (Cannabinoid receptor 2 [7]): < 50% | IC50 (Daoy [8]): 1.02 µM | IC50 [9]: 1.37 µM | Activity (Cannabinoid receptor 1 [10]): < 50% | IC50 (KNS-42 [2]): 4.49 µM | IC50 at 72 h [11]: 115 µM | IC50 [12]: 5.41 µM | IC50 [13]: 1.79 µM | logP [14]: 2.69 | IC50 (Daoy [15]): 2.31 µM

O=C(NC12CC3CC(CC(C3)C1)C2)c1c[nH]c2c(Cl)ccc(Cl)c2c1=O
IC50 (KNS-42 [1]): 2.92 µM | IC50 [3]: 5.15 µM | IC50 at 72 h [5]: 3.85 µM | inhibition (Cannabinoid receptor 1 [6]): < 50% | Activity (Cannabinoid receptor 2 [7]): < 50% | IC50 (Daoy [8]): 1.54 µM | IC50 [9]: 1.96 µM | Activity (Cannabinoid receptor 1 [10]): < 50% | IC50 (KNS-42 [2]): 9.06 µM | IC50 at 72 h [11]: 7.04 µM | IC50 [12]: 4.88 µM | IC50 [13]: 3.59 µM | IC50 (Daoy [15]): 4.71 µM | IC50 (Cannabinoid receptor 2 [17]): 1.28 µM

O=C(NC12CC3CC(CC(C3)C1)C2)c1c[nH]c2cc(Br)ccc2c1=O
IC50 (KNS-42 [1]): > 10 µM | IC50 (KNS-42 [2]): > 10 µM

O=C(NC12CC3CC(CC(C3)C1)C2)c1c[nH]c2c(Cl)c(Cl)ccc2c1=O
IC50 (KNS-42 [1]): 8.05 µM | IC50 (KNS-42 [2]): > 10 µM

O=C(Cc1ccc(NC(=O)c2cc3c(F)cc(F)cc3[nH]2)cc1)NC12CC3CC(CC(C3)C1)C2
IC50 (KNS-42 [1]): 4.9 µM | IC50 (KNS-42 [2]): > 10 µM

O=C(CNC(=O)c1cc2c(F)cc(F)cc2[nH]1)NC12CC3CC(CC(C3)C1)C2
IC50 (KNS-42 [1]): > 10 µM | IC50 (KNS-42 [2]): > 10 µM

O=C(NC12CC3CC(CC(C3)C1)C2)c1cc(=O)c2ccc(Br)cc2[nH]1
IC50 (KNS-42 [1]): > 10 µM | IC50 (KNS-42 [2]): > 10 µM

COc1cccc(CNC(=O)c2cc3c(F)cc(F)cc3[nH]2)c1OC
IC50 (KNS-42 [1]): > 10 µM | IC50 (KNS-42 [2]): > 10 µM

O=C(NC12CC3CC(CC(C3)C1)C2)c1cc2ccccc2[nH]1
IC50 (KNS-42 [1]): > 10 µM | IC50 (KNS-42 [2]): 0.33 µM

O=C(NCc1ccc(F)cc1)c1cc2c(F)cc(F)cc2[nH]1
IC50 (KNS-42 [1]): 4.34 µM | IC50 [3]: 9.23 µM | inhibition (Cannabinoid receptor 2 [4]): < 50% | IC50 at 72 h [5]: 40 µM | inhibition (Cannabinoid receptor 1 [6]): < 50% | Activity (Cannabinoid receptor 2 [7]): < 50% | IC50 (Daoy [8]): 4.1 µM | IC50 [9]: 5.5 µM | Activity (Cannabinoid receptor 1 [10]): < 50% | IC50 (KNS-42 [2]): 3.41 µM | IC50 at 72 h [11]: 281 µM | IC50 [12]: 9.79 µM | IC50 [13]: 8.87 µM | logP [14]: 3.23 | IC50 (Daoy [15]): > 10 µM

O=C(NC12CC3CC(CC(C3)C1)C2)c1c[nH]c2cc(Cl)cc(Cl)c2c1=O
IC50 (KNS-42 [1]): 9.17 µM | IC50 (KNS-42 [2]): > 10 µM

O=C(NC12CC3CC(CC(C3)C1)C2)c1cc(=O)c2c(Cl)cc(Cl)cc2[nH]1
IC50 (KNS-42 [1]): > 10 µM | IC50 (KNS-42 [2]): > 10 µM

O=C(Nc1nc2ccccc2[nH]1)C12CC3CC(CC(C3)C1)C2
IC50 (KNS-42 [1]): > 10 µM | IC50 (KNS-42 [2]): > 10 µM
